Where a name gives a salt, the structure may show the parent alone. Read-outs that look alike come from different tables or passages of the source.
How the values were obtained:
[1] = tested on: patients with advanced hematological malignancies; assay: Phase 1 dose escalation, safety and toxicity, Arm 1; details: human, in vivo
[2] = Plasma pharmacokinetics of pracinostat; type: in vivo, human; details: for half-life / Tmax / AUC(0-inf) / Cmax: human, plasma; for AUC(0-inf): AUC0-inf
In short: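 The test compound was given orally at 10–120 mg to patients with hematologic malignancies. AUC0-inf was noncompartmental, t1/2 came from the terminal log-linear phase (≥3 last points), and Cmax/Tmax were read from the curves.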

HDAC = details: pan-HDACI; cited from earlier work
[3] = tested on: patients with advanced hematological malignancies; assay: Efficacy; type: in vivo, human
[4] = tested on: histone H3 acetylation (AcH3) in peripheral blood mononuclear cells; assay: Pharmacodynamics: AcH3 levels in PBMCs; type: in vivo, human; details: ten subjects; maximal at 3 h post-dose; no dose-dependent increase
[5] = tested on: patients with advanced solid tumors; details: cited from earlier work; for stable disease (SD) as best response, patients: advanced solid tumors
[6] = in vivo studies; cited from earlier work
[7] = cited from earlier work
[8] = po, 40 mg, Day 15, 40 mg oral, n=5, mean±SD
[9] = po, 40 mg, Day 1, 40 mg oral, n=6, mean±SD
[10] = po, 60 mg, Day 1, 60 mg oral, n=3, mean±SD
[11] = po, 60 mg, Day 15, 60 mg oral, n=3, mean±SD
[12] = po, 80 mg, Day 1, 80 mg oral, n=3, mean±SD
[13] = po, 80 mg, Day 15, 80 mg oral, n=3, mean±SD
[14] = po, 100 mg, Day 1, 100 mg oral, n=3, mean±SD
[15] = po, 100 mg, Day 15, 100 mg oral, n=3, mean±SD
[16] = po, 120 mg, Day 1, 120 mg oral, n=6, mean±SD
[17] = po, 120 mg, Day 15, 120 mg oral, n=2, mean

With `CCCCc1nc2cc(/C=C/C(=O)NO)ccc2n1CCN(CC)CC` [Pracinostat, 3-[2-butyl-1-(2-diethylaminoethyl)-1H-benzoimidazol-5-yl]-N-hydroxyacrylami-hydrochloride] the “AEs leading to a dose-interruption, patients” value [1] was 34%, the “AEs leading to a dose-reduction, patients” value [1] was 27% and the “Anemia, treatment-related adverse event, All Grades” value [1] was 5%. For the same compound, the “Anemia, treatment-related adverse event, Grade ≥ 3” value [1] was 5%, the “Anorexia, treatment-related adverse event, All Grades” value [1] was 23% and the “Anorexia, treatment-related adverse event, Grade ≥ 3” value [1] was 2%. The “Constipation, treatment-related adverse event, All Grades” value [1] was 5%, the “Constipation, treatment-related adverse event, Grade ≥ 3” value [1] was 0% and the “Diarrhea, treatment-related adverse event, All Grades” value [1] was 16%. For the same compound, the “Diarrhea, treatment-related adverse event, Grade ≥ 3” value [1] was 2%, the “Elevated ALT, treatment-related adverse event, All Grades” value [1] was 0% and the “Elevated ALT, treatment-related adverse event, Grade ≥ 3” value [1] was 0%. The “Fatigue, treatment-related adverse event, All Grades” value [1] was 41%, the “Fatigue, treatment-related adverse event, Grade ≥ 3” value [1] was 11% and the “Infections, treatment-related adverse event, All Grades” value [1] was 9%. For the same compound, the “Infections, treatment-related adverse event, Grade ≥ 3” value [1] was 9%, the “Nausea, treatment-related adverse event, All Grades” value [1] was 30% and the “Nausea, treatment-related adverse event, Grade ≥ 3” value [1] was 0%. For the same compound, the “Neutropenia, treatment-related adverse event, All Grades” value [1] was 2%, the “Neutropenia, treatment-related adverse event, Grade ≥ 3” value [1] was 2% and the “QTc prolongation, treatment-related adverse event, All Grades” value [1] was 7%. For the same compound, the “QTc prolongation, treatment-related adverse event, Grade ≥ 3” value [1] was 5%, the “Thrombocytopenia, treatment-related adverse event, All Grades” value [1] was 14% and the “Thrombocytopenia, treatment-related adverse event, Grade ≥ 3” value [1] was 11%. The “Vomiting, treatment-related adverse event, All Grades” value [1] was 14%, the “Vomiting, treatment-related adverse event, Grade ≥ 3” value [1] was 0% and the “discontinuation of pracinostat due to an AE, patients” value [1] was 25%. For the same compound, the “patients who experienced a grade ≥ 3 TRAE” value [1] was 20%, the “patients who experienced at least 1 TRAE” value [1] was 77% and the “pracinostat doses at which grade ≥ 3 thrombocytopenia was experienced” value [1] was ≥ 80 mg. For the same compound, the “DLTs, patients” value ([1]; 28 days) was 13%, the “doses at which DLTs occurred” value ([1]; 28 days) was ≥ 40 mg and the “recommended phase II dose (RP2D)” value ([1]; po, 28 days) was 60 mg. The “accumulation between Day 1 and Day 15 following repeated dosing” value ([2]; 100-mg dose level) was “moderate accumulation”, the “plasma concentrations relative to IC50 for HDAC 1, 2, and 3” value ([2]; all dose levels) was “above the 50% inhibitory concentration (IC50)” and the half-life ([2]; oral, 120 mg, prolonged t1/2 reaching, discussion summary) was ≤ 14 h. For the same compound, the Tmax ([2]; oral, range over dose levels, 40-120 mg, Days 1 and 15) was 0.8 to 1.3 h, the half-life ([2]; oral, mean t1/2, range over dose levels, 40-120 mg, Days 1 and 15) was 7 to 14.1 h and the AUC(0-inf) [2, 8] was 477 ± 191 ng·h/mL. The Cmax [2, 9] was 84 ± 34 ng/mL, the Cmax [2, 8] was 64 ± 19 ng/mL and the Tmax [2, 9] was 1.1 ± 0.7 h. For the same compound, the Tmax [2, 8] was 1.3 ± 0.7 h, the half-life ([2]; po, 40 mg, t1/2, Day 1, 40 mg oral, n=6, mean±SD) was 9.4 ± 3.5 h and the half-life ([2]; po, 40 mg, t1/2, Day 15, 40 mg oral, n=5, mean±SD) was 10.7 ± 2.3 h. It also gave an AUC(0-inf) [2, 10] of 948 ± 1140 ng·h/mL, an AUC(0-inf) [2, 11] of 766 ± 746 ng·h/mL and a Cmax [2, 10] of 133 ± 117 ng/mL. It also gave a Cmax [2, 11] of 118 ± 135 ng/mL, a Tmax [2, 10] of 1 ± 0.5 h and a Tmax [2, 11] of 0.8 ± 0.3 h. It also gave a half-life ([2]; po, 60 mg, t1/2, Day 1, 60 mg oral, n=3, mean±SD) of 12.1 ± 2.3 h, a half-life ([2]; po, 60 mg, t1/2, Day 15, 60 mg oral, n=3, mean±SD) of 11.8 ± 3.4 h and an AUC(0-inf) [2, 12] of 1050 ± 803 ng·h/mL. For the same compound, the AUC(0-inf) [2, 13] was 977 ± 459 ng·h/mL, the Cmax [2, 12] was 189 ± 182 ng/mL and the Cmax [2, 13] was 164 ± 122 ng/mL. It also gave a Tmax [2, 12] of 1.3 ± 0.8 h, a Tmax [2, 13] of 1.2 ± 0.3 h and a half-life ([2]; po, 80 mg, t1/2, Day 1, 80 mg oral, n=3, mean±SD) of 7 ± 1.1 h. The half-life ([2]; po, 80 mg, t1/2, Day 15, 80 mg oral, n=3, mean±SD) was 9.3 ± 4.1 h, the AUC(0-inf) [2, 14] was 1170 ± 347 ng·h/mL and the AUC(0-inf) [2, 15] was 1980 ± 682 ng·h/mL. The Cmax [2, 14] was 187 ± 99 ng/mL, the Cmax [2, 15] was 314 ± 143 ng/mL and the Tmax [2, 14] was 1.2 ± 0.3 h. For the same compound, the Tmax [2, 15] was 1 ± 0.5 h, the half-life ([2]; po, 100 mg, t1/2, Day 1, 100 mg oral, n=3, mean±SD) was 8.4 ± 1.1 h and the half-life ([2]; po, 100 mg, t1/2, Day 15, 100 mg oral, n=3, mean±SD) was 13.7 ± 5.6 h. The AUC(0-inf) [2, 16] was 1360 ± 725 ng·h/mL, the AUC(0-inf) [2, 17] was 757 ng·h/mL and the Cmax [2, 16] was 202 ± 83 ng/mL. It also gave a Cmax [2, 17] of 96 ng/mL, a Tmax [2, 16] of 1.2 ± 0.4 h and a Tmax [2, 17] of 1 h. The half-life ([2]; po, 120 mg, t1/2, Day 1, 120 mg oral, n=6, mean±SD) was 10.8 ± 3 h, the half-life ([2]; po, 120 mg, t1/2, Day 15, 120 mg oral, n=2, mean) was 14.1 h and the “effect of AZA administration on PK parameters for pracinostat” value ([2]; in vivo) was “not affected”. The “potency relative to vorinostat” value (HDAC) was “about twice”, the “PFS of responding AML patient” value ([3]; 80 mg dose level, 11 cycles) was 362 days and the “PFS of responding AML patient” value ([3]; 120 mg dose level, 8 cycles) was 197 days. The progressive disease ([3]; 32 evaluable patients) was 31%, the “responders (CR or CCyR)” value ([3]; 32 evaluable patients) was 6% and the “Median OS” value ([3]; 95% CI: 114.0- NA) was 362 days. The patients who died ([3]; Thirteen patients of 44) was 30%, the “AcH3 levels in PBMCs” value [4] was “increased across all dose levels” and the “stable disease (SD) as best response, patients” value ([5]; ref 12) was 32%. The “stable disease (SD) as best response, patients” value ([5]; ref 13) was 21%, the “dose of early emergence of grade 3 TRAEs and DLTs” value ([5]; continuous 5-day dosing every 2 weeks) was 20 mg and the “increased half-life (t1/2) compared to vorinostat” value [6] was 3.3 fold. For the same compound, the “increased oral bioavailability compared to vorinostat” value [6] was 4.1 fold.
For `O=C(CCCCCCC(=O)Nc1ccccc1)NO` [vorinostat], the half-life [7] is listed as 1 to 2 h.
